According to ChEMBL document CHEMBL1140039, “Aglycone exploration of C-arylglucoside inhibitors of renal sodium-dependent glucose transporter SGLT2” (Bioorg Med Chem Lett, 2008):

What was measured:
[1] = system: Rattus norvegicus; test: Effect on glucose concentration in Sprague-Dawley rat urine at 1 mg/kg, iv; assay type: ADME, organism-based; design: dose 1 mg/kg, route intravenous; details: in vivo
Outline: (§1)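 Fasted male rats or mice were anesthetized with i.p. ketamine:xylazine (.001 mL/g), and the bladder was cannulated via an abdominal incision. Drug was given intravenously. Urine was collected over 60 min in 10-min intervals and assayed for glucose concentration.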

[2] = system: Liver microsomes; test: Metabolic stability in Sprague-Dawley rat liver microsomes at 10 uM
[3] = system: Mus musculus; test: Effect on glucose concentration in Swiss Webster mouse urine at 0.3 mg/kg, iv; assay type: ADME, organism-based; design: dose 0.3 mg/kg, route intravenous; details: in vivo; outline: as §1
[4] = biological target: T1, Sodium/glucose cotransporter 2 (Homo sapiens, UniProt P31639); test: Inhibition of human SGLT2 expressed in Xenopus oocyte assessed as [14C]alpha-methyl glucopyranoside uptake
T1 sequence (P31639 whole entry): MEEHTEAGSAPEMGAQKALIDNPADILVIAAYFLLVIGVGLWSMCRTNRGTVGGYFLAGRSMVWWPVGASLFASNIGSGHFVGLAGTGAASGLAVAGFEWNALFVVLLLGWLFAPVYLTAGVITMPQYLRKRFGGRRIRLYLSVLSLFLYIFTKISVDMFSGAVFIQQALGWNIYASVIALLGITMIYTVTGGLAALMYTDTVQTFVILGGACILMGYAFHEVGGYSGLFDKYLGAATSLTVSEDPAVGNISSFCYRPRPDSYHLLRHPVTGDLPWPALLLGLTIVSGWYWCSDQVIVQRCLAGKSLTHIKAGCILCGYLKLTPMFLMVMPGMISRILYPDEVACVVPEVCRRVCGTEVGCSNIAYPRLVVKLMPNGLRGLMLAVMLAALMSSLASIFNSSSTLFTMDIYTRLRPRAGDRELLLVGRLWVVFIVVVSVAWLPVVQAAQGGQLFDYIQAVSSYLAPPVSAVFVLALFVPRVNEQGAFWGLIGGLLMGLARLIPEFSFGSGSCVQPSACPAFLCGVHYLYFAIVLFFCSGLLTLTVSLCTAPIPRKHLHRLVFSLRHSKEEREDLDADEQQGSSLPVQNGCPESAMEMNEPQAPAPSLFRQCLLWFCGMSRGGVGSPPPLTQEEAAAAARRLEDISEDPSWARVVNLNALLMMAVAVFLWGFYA

[5] = species: Homo sapiens; test: Selectivity for human SGLT2 over human SGLT1 expressed in Xenopus oocyte

Compound | urinary glucose [1] [mg/dL] | Stability [2] | urinary glucose [3] [mg/dL] | EC50 [4] [µM] | Selectivity ratio [5]
Cc1ccc(Cc2cccc([C@@H]3O[C@H](CO)[C@@H](O)[C@H](O)[C@H]3O)c2)cc1 | 230 | Stable | 600 | – | –
Cc1cc(O)c(C(=O)CCc2ccc3occc3c2)c(O[C@@H]2O[C@H](CO)[C@@H](O)[C@H](O)[C@H]2O)c1 | – | – | – | 0.05 | 4
